# Test results reported in ChEMBL document CHEMBL5724801, “EUbOPEN Chemogenomics Library - Multiplex” (2024).
# “And” between values parts separate entries of the source, which are not always exact repeats. Identical values can stand only once.
# Tested on: Fibroblast
# Assay: Multiplex assay against human fibroblast
# Type: toxicity, cell-based
# Method in brief: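 On a CQ1 microscope at 37°C and 5% CO2, live cells were imaged after compound addition. They had been stained at seeding with Hoechst33342, BioTracker Green Microtubule Cytoskeleton Dye, MitoTracker Red and Annexin V Alexa Fluor 680. CellPathfinder machine-learning gating assigned cells to Hoechst high-intensity objects or normal cells, normal cells to healthy, pyknosed or fragmented nuclei, and pyknosed cells to mitotic or apoptotic. Tubulin, mitochondrial-mass and membrane-permeability phenotypes are per cents of healthy-nucleus cells.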
# [1] = 12 h, 1 µM, compound concentration 1 uM
# [2] = 12 h, 10 µM, compound concentration 10 uM
# [3] = 24 h, 1 µM, compound concentration 1 uM
# [4] = 24 h, 10 µM, compound concentration 10 uM
# [5] = 48 h, 1 µM, compound concentration 1 uM
# [6] = 48 h, 10 µM, compound concentration 10 uM
structure (smiles),measurement,setting,value
CN1C[C@H](C(=O)N[C@]2(C)O[C@@]3(O)[C@@H]4CCCN4C(=O)[C@H](Cc4ccccc4)N3C2=O)C[C@@H]2c3cccc4[nH]cc(c34)C[C@H]21.CS(=O)(=O)O [DIHYDROERGOTAMINE MESYLATE],Population Apoptotic (%),[1],25% and 47%
same,Population Fragmented Nuclei (%),[1],13% and 32%
same,Population Healthy Nuclei (%),[1],70% and 51%
same,Population Hoechst High Intensity Objects (%),[1],1% and 7%
same,Population Membrane Permeable-Phenotype (%),[1],1% and 6%
same,Population Mitochondria Different-Phenotype (%),[1],1% and 5%
same,Population Mitotic Cells (%),[1],75% and 52%
same,Population Normal (%),[1],98% and 92%
same,Population Pyknosed Nuclei (%),[1],16%
same,Population Tubulin-Different-Phenotype (%),[1],23% and 31%
same,Total Cell Count,[1],127 and 155
same,Population Apoptotic (%),[2],57% and 31%
same,Population Fragmented Nuclei (%),[2],27% and 33%
same,Population Healthy Nuclei (%),[2],65% and 45%
same,Population Hoechst High Intensity Objects (%),[2],0% and 8%
same,Population Membrane Permeable-Phenotype (%),[2],0% and 2%
same,Population Mitochondria Different-Phenotype (%),[2],5% and 0%
same,Population Mitotic Cells (%),[2],42% and 68%
same,Population Normal (%),[2],100% and 91%
same,Population Pyknosed Nuclei (%),[2],7% and 21%
same,Total Cell Count,[2],92 and 114
same,Population Apoptotic (%),[3],38% and 47%
same,Population Fragmented Nuclei (%),[3],14% and 30%
same,Population Healthy Nuclei (%),[3],75% and 56%
same,Population Hoechst High Intensity Objects (%),[3],1% and 4%
same,Population Membrane Permeable-Phenotype (%),[3],0% and 7%
same,Population Mitochondria Different-Phenotype (%),[3],0% and 3%
same,Population Mitotic Cells (%),[3],61% and 52%
same,Population Normal (%),[3],98% and 95%
same,Population Pyknosed Nuclei (%),[3],10% and 13%
same,Population Tubulin-Different-Phenotype (%),[3],18% and 50%
same,Total Cell Count,[3],130 and 149
same,Population Apoptotic (%),[4],55% and 31%
same,Population Fragmented Nuclei (%),[4],17% and 35%
same,Population Healthy Nuclei (%),[4],72% and 43%
same,Population Hoechst High Intensity Objects (%),[4],1% and 5%
same,Population Membrane Permeable-Phenotype (%),[4],0% and 6%
same,Population Mitochondria Different-Phenotype (%),[4],1% and 0%
same,Population Mitotic Cells (%),[4],44% and 68%
same,Population Normal (%),[4],98% and 94%
same,Population Pyknosed Nuclei (%),[4],10% and 20%
same,Total Cell Count,[4],89 and 113
same,Population Apoptotic (%),[5],57% and 53%
same,Population Fragmented Nuclei (%),[5],20% and 38%
same,Population Healthy Nuclei (%),[5],68% and 50%
same,Population Hoechst High Intensity Objects (%),[5],1% and 5%
same,Population Membrane Permeable-Phenotype (%),[5],0% and 6%
same,Population Mitochondria Different-Phenotype (%),[5],2% and 6%
same,Population Mitotic Cells (%),[5],42% and 46%
same,Population Normal (%),[5],98% and 94%
same,Population Pyknosed Nuclei (%),[5],10% and 11%
same,Population Tubulin-Different-Phenotype (%),[5],30% and 48%
same,Total Cell Count,[5],134 and 139
same,Population Apoptotic (%),[6],63% and 76%
same,Population Fragmented Nuclei (%),[6],21% and 44%
same,Population Healthy Nuclei (%),[6],65% and 44%
same,Population Hoechst High Intensity Objects (%),[6],3%
same,Population Membrane Permeable-Phenotype (%),[6],1% and 11%
same,Population Mitochondria Different-Phenotype (%),[6],3% and 5%
same,Population Mitotic Cells (%),[6],36% and 23%
same,Population Normal (%),[6],96%
same,Population Pyknosed Nuclei (%),[6],12% and 10%
same,Population Tubulin-Different-Phenotype (%),[6],20% and 55%
same,Total Cell Count,[6],91 and 126
COc1cc(/C=C(\C#N)C(=O)Nc2nnc(C(F)(F)F)s2)ccc1OCc1ccc(C(F)(F)F)cc1C(F)(F)F,Population Healthy Nuclei (%),[1],58.16% and 84.16%
same,Population Hoechst High Intensity Objects (%),[1],0%
same,Population Membrane Permeable-Phenotype (%),[1],2.63% and 2.94%
same,Population Mitochondria Different-Phenotype (%),[1],3.51% and 3.53%
same,Population Mitotic Cells (%),[1],97.5% and 65%
same,Population Normal (%),[1],100%
same,Population Pyknosed Nuclei (%),[1],20.41% and 9.9%
same,Population Tubulin-Different-Phenotype (%),[1],14.04% and 8.24%
same,Total Cell Count,[1],196 and 202
same,Population Apoptotic (%),[2],13.04% and 12.12%
same,Population Fragmented Nuclei (%),[2],7.14% and 5.21%
same,Population Healthy Nuclei (%),[2],67.58% and 79.15%
same,Population Hoechst High Intensity Objects (%),[2],0%
same,Population Membrane Permeable-Phenotype (%),[2],4.07% and 1.2%
same,Population Mitochondria Different-Phenotype (%),[2],8.13% and 4.79%
same,Population Mitotic Cells (%),[2],86.96% and 87.88%
same,Population Normal (%),[2],100%
same,Population Pyknosed Nuclei (%),[2],25.27% and 15.64%
same,Population Tubulin-Different-Phenotype (%),[2],7.32% and 18.56%
same,Total Cell Count,[2],182 and 211
same,Population Apoptotic (%),[3],9.09% and 25%
same,Population Fragmented Nuclei (%),[3],17.05% and 6.05%
same,Population Healthy Nuclei (%),[3],67.74% and 86.51%
same,Population Hoechst High Intensity Objects (%),[3],0%
same,Population Membrane Permeable-Phenotype (%),[3],5.44% and 3.23%
same,Population Mitochondria Different-Phenotype (%),[3],4.76% and 1.61%
same,Population Mitotic Cells (%),[3],90.91% and 75%
same,Population Normal (%),[3],100%
same,Population Pyknosed Nuclei (%),[3],15.21% and 7.44%
same,Population Tubulin-Different-Phenotype (%),[3],14.97% and 9.14%
same,Total Cell Count,[3],217 and 215
same,Population Apoptotic (%),[4],9.09% and 23.53%
same,Population Fragmented Nuclei (%),[4],4.46% and 6.64%
same,Population Healthy Nuclei (%),[4],79.21% and 85.31%
same,Population Hoechst High Intensity Objects (%),[4],0%
same,Population Membrane Permeable-Phenotype (%),[4],3.75% and 3.33%
same,Population Mitochondria Different-Phenotype (%),[4],7.5% and 5%
same,Population Mitotic Cells (%),[4],90.91% and 76.47%
same,Population Normal (%),[4],100%
same,Population Pyknosed Nuclei (%),[4],16.34% and 8.06%
same,Population Tubulin-Different-Phenotype (%),[4],10% and 18.89%
same,Total Cell Count,[4],202 and 211
same,Population Apoptotic (%),[5],33.33% and 37.5%
same,Population Fragmented Nuclei (%),[5],14.56% and 6.01%
same,Population Healthy Nuclei (%),[5],78.54% and 90.56%
same,Population Hoechst High Intensity Objects (%),[5],0%
same,Population Membrane Permeable-Phenotype (%),[5],2.93% and 0.95%
same,Population Mitochondria Different-Phenotype (%),[5],8.29% and 2.37%
same,Population Mitotic Cells (%),[5],66.67% and 62.5%
same,Population Normal (%),[5],100%
same,Population Pyknosed Nuclei (%),[5],6.9% and 3.43%
same,Population Tubulin-Different-Phenotype (%),[5],6.83% and 10.43%
same,Total Cell Count,[5],261 and 233
same,Population Fragmented Nuclei (%),[6],7.11% and 8.56%
same,Population Healthy Nuclei (%),[6],90.05% and 88.74%
same,Population Hoechst High Intensity Objects (%),[6],0%
same,Population Membrane Permeable-Phenotype (%),[6],1.05% and 2.03%
same,Population Mitochondria Different-Phenotype (%),[6],10.53% and 2.54%
same,Population Mitotic Cells (%),[6],100% and 50%
same,Population Normal (%),[6],100%
same,Population Pyknosed Nuclei (%),[6],2.84% and 2.7%
same,Total Cell Count,[6],211 and 222
CN1CCN(c2ccc(Nc3c4ccccc4nc4ccccc34)cc2)CC1.Cl.Cl.O,Population Apoptotic (%),[1],47% and 44%
same,Population Fragmented Nuclei (%),[1],15% and 28%
same,Population Healthy Nuclei (%),[1],69% and 56%
same,Population Hoechst High Intensity Objects (%),[1],1%
same,Population Membrane Permeable-Phenotype (%),[1],0% and 5%
same,Population Mitochondria Different-Phenotype (%),[1],3% and 5%
same,Population Mitotic Cells (%),[1],52% and 56%
same,Population Normal (%),[1],98%
same,Population Pyknosed Nuclei (%),[1],14% and 15%
same,Population Tubulin-Different-Phenotype (%),[1],23% and 34%
same,Total Cell Count,[1],135 and 160
same,Population Apoptotic (%),[2],91% and 66%
same,Population Fragmented Nuclei (%),[2],42% and 65%
same,Population Healthy Nuclei (%),[2],49% and 29%
same,Population Hoechst High Intensity Objects (%),[2],8% and 16%
same,Population Membrane Permeable-Phenotype (%),[2],0% and 4%
same,Population Normal (%),[2],91% and 83%
same,Population Pyknosed Nuclei (%),[2],8% and 4%
same,Population Tubulin-Different-Phenotype (%),[2],90% and 79%
same,Total Cell Count,[2],158 and 177
same,Population Apoptotic (%),[3],70% and 60%
same,Population Fragmented Nuclei (%),[3],21% and 29%
same,Population Healthy Nuclei (%),[3],65% and 57%
same,Population Hoechst High Intensity Objects (%),[3],0%
same,Population Membrane Permeable-Phenotype (%),[3],0% and 3%
same,Population Mitochondria Different-Phenotype (%),[3],2% and 7%
same,Population Mitotic Cells (%),[3],29% and 40%
same,Population Normal (%),[3],99% and 100%
same,Population Pyknosed Nuclei (%),[3],12%
same,Total Cell Count,[3],139 and 155
same,Population Apoptotic (%),[4],77% and 60%
same,Population Fragmented Nuclei (%),[4],47% and 69%
same,Population Healthy Nuclei (%),[4],39% and 27%
same,Population Hoechst High Intensity Objects (%),[4],16% and 21%
same,Population Membrane Permeable-Phenotype (%),[4],1% and 6%
same,Population Mitochondria Different-Phenotype (%),[4],66% and 34%
same,Population Mitotic Cells (%),[4],22% and 40%
same,Population Normal (%),[4],83% and 78%
same,Population Pyknosed Nuclei (%),[4],12% and 3%
same,Population Tubulin-Different-Phenotype (%),[4],94% and 84%
same,Total Cell Count,[4],206 and 205
same,Population Apoptotic (%),[5],66% and 55%
same,Population Fragmented Nuclei (%),[5],23% and 25%
same,Population Healthy Nuclei (%),[5],70% and 68%
same,Population Hoechst High Intensity Objects (%),[5],1%
same,Population Membrane Permeable-Phenotype (%),[5],0% and 1%
same,Population Mitochondria Different-Phenotype (%),[5],4%
same,Population Mitotic Cells (%),[5],33% and 44%
same,Population Normal (%),[5],98%
same,Population Pyknosed Nuclei (%),[5],6% and 5%
same,Population Tubulin-Different-Phenotype (%),[5],26%
same,Total Cell Count,[5],144 and 157
same,Population Fragmented Nuclei (%),[6],71% and 88%
same,Population Healthy Nuclei (%),[6],15% and 11%
same,Population Hoechst High Intensity Objects (%),[6],45% and 38%
same,Population Membrane Permeable-Phenotype (%),[6],15% and 25%
same,Population Mitochondria Different-Phenotype (%),[6],30% and 12%
same,Population Normal (%),[6],54% and 61%
same,Population Pyknosed Nuclei (%),[6],12% and 0%
same,Population Tubulin-Different-Phenotype (%),[6],25% and 56%
same,Total Cell Count,[6],235 and 236
